# In ChEMBL document CHEMBL4177578, “Synthesis, pharmacological activities and molecular docking studies of pyrazolyltriazoles as anti-bacterial and anti-inflammatory agents” (Bioorg Med Chem, 2017):
# Calls of active or inactive are those of the source. The rule behind the calls is not given here.
# Test system: not listed separately
# Assay: Anti-inflammatory activity at 100 ug/ml using bovine serum albumin and egg albumin proteins incubated at 37 degC for 20 mins and then heated to 95 degC for 20 mins by UV-visible Spectrophotometry based protein denaturation method
# Type: functional
# Conditions: not given
# Method in brief: (§1)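 Albumin (bovine serum or egg) at 1% in 50 mM sodium phosphate buffer pH 6.4. Mixture is 0.1 ml test sample (1 mg/ml) plus 0.2 ml albumin, made to 5 ml with buffer. Held 37 °C for 20 min, then 95 °C for 20 min. Cooled to room temperature, turbidity read at 660 nm. % inhibition = (Abs control − Abs sample)/Abs control × 100. Triplicate, averaged.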
row,Compound,inhibition
1,Clc1ccc(-c2cn(Cc3cn(-c4ccccc4)nc3-c3ccccc3)nn2)cc1,inactive
2,Fc1ccc(-c2cn(Cc3cn(-c4ccccc4)nc3-c3ccccc3)nn2)cc1,inactive
3,COc1ccc(-c2nn(-c3ccccc3)cc2CN=[N+]=[N-])cc1,inactive
4,Clc1ccc(-n2cc(Cn3cc(-c4ccccc4)nn3)c(-c3ccccc3)n2)cc1,inactive
5,COC(=O)c1nnn(Cc2cn(-c3ccccc3)nc2-c2ccc(C)cc2)c1C(=O)OC,inactive
6,Clc1ccc(-c2nn(-c3ccccc3)cc2Cn2cc(-c3ccccc3)nn2)cc1,inactive
7,COc1ccc(-c2cn(Cc3cn(-c4ccccc4)nc3-c3ccccc3)nn2)cc1,inactive

# Test system: Staphylococcus aureus
# Assay: Antimicrobial activity against Staphylococcus aureus at 1 mg/ml incubated for 20 to 30 mins followed by incubation for 24 hrs at 37 degC by agar plate method
# Type: functional
# Conditions: not given
# Method in brief: (§2)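 Agar well diffusion on nutrient agar. Plates swabbed with 60 µL inoculum; 8 mm wells loaded with 100 µL of compound at 1.0 mg/mL. Held 20–30 min at 4 °C for diffusion, then 24 h at 37 °C. Inhibition zone diameter read in mm. Triplicate.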
row,Compound,diameter of the inhibition zone (DIZ)
1,Clc1ccc(-c2cn(Cc3cn(-c4ccccc4)nc3-c3ccccc3)nn2)cc1,inactive
2,Fc1ccc(-c2cn(Cc3cn(-c4ccccc4)nc3-c3ccccc3)nn2)cc1,inactive
3,COc1ccc(-c2nn(-c3ccccc3)cc2CN=[N+]=[N-])cc1,inactive
4,Clc1ccc(-n2cc(Cn3cc(-c4ccccc4)nn3)c(-c3ccccc3)n2)cc1,inactive
5,COC(=O)c1nnn(Cc2cn(-c3ccccc3)nc2-c2ccc(C)cc2)c1C(=O)OC,inactive
6,Clc1ccc(-c2nn(-c3ccccc3)cc2Cn2cc(-c3ccccc3)nn2)cc1,inactive
7,COc1ccc(-c2cn(Cc3cn(-c4ccccc4)nc3-c3ccccc3)nn2)cc1,inactive

# Test system: not listed separately
# Assay: Anti-inflammatory activity using bovine serum albumin and egg albumin proteins incubated at 37 degC for 20 mins and then heated to 95 degC for 20 mins by UV-visible Spectrophotometry based protein denaturation method
# Type: functional
# Conditions: not given
# Method in brief: as §1
row,Compound,IC50
1,Clc1ccc(-c2cn(Cc3cn(-c4ccccc4)nc3-c3ccccc3)nn2)cc1,Not Active
2,Fc1ccc(-c2cn(Cc3cn(-c4ccccc4)nc3-c3ccccc3)nn2)cc1,Not Active
3,COc1ccc(-c2nn(-c3ccccc3)cc2CN=[N+]=[N-])cc1,Not Active
4,Clc1ccc(-n2cc(Cn3cc(-c4ccccc4)nn3)c(-c3ccccc3)n2)cc1,Not Active
5,COC(=O)c1nnn(Cc2cn(-c3ccccc3)nc2-c2ccc(C)cc2)c1C(=O)OC,Not Active
6,Clc1ccc(-c2nn(-c3ccccc3)cc2Cn2cc(-c3ccccc3)nn2)cc1,Not Active
7,COc1ccc(-c2cn(Cc3cn(-c4ccccc4)nc3-c3ccccc3)nn2)cc1,Not Active

# Test system: Micrococcus luteus
# Assay: Antimicrobial activity against Micrococcus luteus incubated for 12 to 16 hrs followed by plating in nutrient agar by tube dilution method
# Type: functional
# Conditions: not given
# Method in brief: (§3)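 Tube dilution, serial from 500 to 1.9 µg/mL, plus drug-free control tube. Each tube inoculated with 1 mL culture at OD 0.2, incubated 37 °C for 12–16 h. MIC is the lowest concentration with no growth by turbidity. MBC is found by plating each tube on nutrient agar: the lowest concentration at which all cells are killed.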
row,Compound,MBC
1,Clc1ccc(-c2cn(Cc3cn(-c4ccccc4)nc3-c3ccccc3)nn2)cc1,inactive
2,Fc1ccc(-c2cn(Cc3cn(-c4ccccc4)nc3-c3ccccc3)nn2)cc1,inactive
3,COc1ccc(-c2nn(-c3ccccc3)cc2CN=[N+]=[N-])cc1,inactive
4,Clc1ccc(-n2cc(Cn3cc(-c4ccccc4)nn3)c(-c3ccccc3)n2)cc1,inactive
5,COC(=O)c1nnn(Cc2cn(-c3ccccc3)nc2-c2ccc(C)cc2)c1C(=O)OC,inactive
6,Clc1ccc(-c2nn(-c3ccccc3)cc2Cn2cc(-c3ccccc3)nn2)cc1,inactive
7,COc1ccc(-c2cn(Cc3cn(-c4ccccc4)nc3-c3ccccc3)nn2)cc1,inactive

# Test system: Micrococcus luteus
# Assay: Antimicrobial activity against Micrococcus luteus at 1 mg/ml incubated for 20 to 30 mins followed by incubation for 24 hrs at 37 degC by agar plate method
# Type: functional
# Conditions: not given
# Method in brief: as §2
row,Compound,diameter of the inhibition zone (DIZ)
1,Clc1ccc(-c2cn(Cc3cn(-c4ccccc4)nc3-c3ccccc3)nn2)cc1,inactive
2,Fc1ccc(-c2cn(Cc3cn(-c4ccccc4)nc3-c3ccccc3)nn2)cc1,inactive
3,COc1ccc(-c2nn(-c3ccccc3)cc2CN=[N+]=[N-])cc1,inactive
4,Clc1ccc(-n2cc(Cn3cc(-c4ccccc4)nn3)c(-c3ccccc3)n2)cc1,inactive
5,COC(=O)c1nnn(Cc2cn(-c3ccccc3)nc2-c2ccc(C)cc2)c1C(=O)OC,inactive
6,Clc1ccc(-c2nn(-c3ccccc3)cc2Cn2cc(-c3ccccc3)nn2)cc1,inactive
7,COc1ccc(-c2cn(Cc3cn(-c4ccccc4)nc3-c3ccccc3)nn2)cc1,inactive

# Test system: not listed separately
# Assay: Anti-inflammatory activity at 50 ug/ml using bovine serum albumin and egg albumin proteins incubated at 37 degC for 20 mins and then heated to 95 degC for 20 mins by UV-visible Spectrophotometry based protein denaturation method
# Type: functional
# Conditions: not given
# Method in brief: as §1
row,Compound,inhibition
1,Clc1ccc(-c2cn(Cc3cn(-c4ccccc4)nc3-c3ccccc3)nn2)cc1,inactive
2,Fc1ccc(-c2cn(Cc3cn(-c4ccccc4)nc3-c3ccccc3)nn2)cc1,inactive
3,COc1ccc(-c2nn(-c3ccccc3)cc2CN=[N+]=[N-])cc1,inactive
4,Clc1ccc(-n2cc(Cn3cc(-c4ccccc4)nn3)c(-c3ccccc3)n2)cc1,inactive
5,COC(=O)c1nnn(Cc2cn(-c3ccccc3)nc2-c2ccc(C)cc2)c1C(=O)OC,inactive
6,Clc1ccc(-c2nn(-c3ccccc3)cc2Cn2cc(-c3ccccc3)nn2)cc1,inactive
7,COc1ccc(-c2cn(Cc3cn(-c4ccccc4)nc3-c3ccccc3)nn2)cc1,inactive

# Test system: Micrococcus luteus
# Assay: Antimicrobial activity against Micrococcus luteus incubated for 12 to 16 hrs by tube dilution method
# Type: functional
# Conditions: not given
# Method in brief: as §3
row,Compound,MIC
1,Clc1ccc(-c2cn(Cc3cn(-c4ccccc4)nc3-c3ccccc3)nn2)cc1,inactive
2,Fc1ccc(-c2cn(Cc3cn(-c4ccccc4)nc3-c3ccccc3)nn2)cc1,inactive
3,COc1ccc(-c2nn(-c3ccccc3)cc2CN=[N+]=[N-])cc1,inactive
4,Clc1ccc(-n2cc(Cn3cc(-c4ccccc4)nn3)c(-c3ccccc3)n2)cc1,inactive
5,COC(=O)c1nnn(Cc2cn(-c3ccccc3)nc2-c2ccc(C)cc2)c1C(=O)OC,inactive
6,Clc1ccc(-c2nn(-c3ccccc3)cc2Cn2cc(-c3ccccc3)nn2)cc1,inactive
7,COc1ccc(-c2cn(Cc3cn(-c4ccccc4)nc3-c3ccccc3)nn2)cc1,inactive

# Test system: Salmonella typhi
# Assay: Antimicrobial activity against Salmonella typhi incubated for 12 to 16 hrs by tube dilution method
# Type: functional
# Conditions: Salmonella enterica subsp. enterica serovar Typhi
# Method in brief: (§4)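 Broth tube dilution, two-fold serial dilutions from 500 to 1.9 µg/mL plus a drug-free control tube. Each tube inoculated with 1 mL culture at OD 0.2 (~McFarland standard), 37 °C for 12-16 h. Turbidity compared with the control tube. MIC is the lowest concentration giving complete growth inhibition.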
row,Compound,MIC
1,Clc1ccc(-c2cn(Cc3cn(-c4ccccc4)nc3-c3ccccc3)nn2)cc1,inactive
2,Fc1ccc(-c2cn(Cc3cn(-c4ccccc4)nc3-c3ccccc3)nn2)cc1,inactive
3,COc1ccc(-c2nn(-c3ccccc3)cc2CN=[N+]=[N-])cc1,inactive
4,Clc1ccc(-n2cc(Cn3cc(-c4ccccc4)nn3)c(-c3ccccc3)n2)cc1,inactive
5,COC(=O)c1nnn(Cc2cn(-c3ccccc3)nc2-c2ccc(C)cc2)c1C(=O)OC,inactive
6,Clc1ccc(-c2nn(-c3ccccc3)cc2Cn2cc(-c3ccccc3)nn2)cc1,inactive
7,COc1ccc(-c2cn(Cc3cn(-c4ccccc4)nc3-c3ccccc3)nn2)cc1,inactive

# Test system: Salmonella paratyphi
# Assay: Antimicrobial activity against Salmonella paratyphi at 1 mg/ml incubated for 20 to 30 mins followed by incubation for 24 hrs at 37 degC by agar plate method
# Type: functional
# Conditions: Salmonella enterica subsp. enterica serovar Paratyphi A
# Method in brief: (§5)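 Agar well diffusion on nutrient agar. Plates swabbed with 60 µL inoculum, 8 mm wells loaded with 100 µL sample at 1.0 mg/mL, streptomycin standard and control in separate wells. Plates held 20–30 min at 4 °C for diffusion, then 24 h at 37 °C. Zone diameter read in mm; triplicate.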
row,Compound,diameter of the inhibition zone (DIZ)
1,Clc1ccc(-c2cn(Cc3cn(-c4ccccc4)nc3-c3ccccc3)nn2)cc1,inactive
2,Fc1ccc(-c2cn(Cc3cn(-c4ccccc4)nc3-c3ccccc3)nn2)cc1,inactive
3,COc1ccc(-c2nn(-c3ccccc3)cc2CN=[N+]=[N-])cc1,inactive
4,Clc1ccc(-n2cc(Cn3cc(-c4ccccc4)nn3)c(-c3ccccc3)n2)cc1,inactive
5,COC(=O)c1nnn(Cc2cn(-c3ccccc3)nc2-c2ccc(C)cc2)c1C(=O)OC,inactive
6,Clc1ccc(-c2nn(-c3ccccc3)cc2Cn2cc(-c3ccccc3)nn2)cc1,inactive
7,COc1ccc(-c2cn(Cc3cn(-c4ccccc4)nc3-c3ccccc3)nn2)cc1,inactive

# Test system: Salmonella typhi
# Assay: Antimicrobial activity against Salmonella typhi incubated for 12 to 16 hrs followed by plating in nutrient agar by tube dilution method
# Type: functional
# Conditions: Salmonella enterica subsp. enterica serovar Typhi
# Method in brief: (§6)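 After 12-16 h at 37 °C in tube dilution (500 to 1.9 µg/mL; 1 mL inoculum at OD 0.2), the culture from each tube was plated on nutrient agar. MBC is the concentration at which cells are completely killed.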
row,Compound,MBC
1,Clc1ccc(-c2cn(Cc3cn(-c4ccccc4)nc3-c3ccccc3)nn2)cc1,inactive
2,Fc1ccc(-c2cn(Cc3cn(-c4ccccc4)nc3-c3ccccc3)nn2)cc1,inactive
3,COc1ccc(-c2nn(-c3ccccc3)cc2CN=[N+]=[N-])cc1,inactive
4,Clc1ccc(-n2cc(Cn3cc(-c4ccccc4)nn3)c(-c3ccccc3)n2)cc1,inactive
5,COC(=O)c1nnn(Cc2cn(-c3ccccc3)nc2-c2ccc(C)cc2)c1C(=O)OC,inactive
6,Clc1ccc(-c2nn(-c3ccccc3)cc2Cn2cc(-c3ccccc3)nn2)cc1,inactive
7,COc1ccc(-c2cn(Cc3cn(-c4ccccc4)nc3-c3ccccc3)nn2)cc1,inactive

# Test system: Salmonella paratyphi
# Assay: Antimicrobial activity against Salmonella paratyphi incubated for 12 to 16 hrs followed by plating in nutrient agar by tube dilution method
# Type: functional
# Conditions: Salmonella enterica subsp. enterica serovar Paratyphi A
# Method in brief: as §6
row,Compound,MBC
1,Clc1ccc(-c2cn(Cc3cn(-c4ccccc4)nc3-c3ccccc3)nn2)cc1,inactive
2,Fc1ccc(-c2cn(Cc3cn(-c4ccccc4)nc3-c3ccccc3)nn2)cc1,inactive
3,COc1ccc(-c2nn(-c3ccccc3)cc2CN=[N+]=[N-])cc1,inactive
4,Clc1ccc(-n2cc(Cn3cc(-c4ccccc4)nn3)c(-c3ccccc3)n2)cc1,inactive
5,COC(=O)c1nnn(Cc2cn(-c3ccccc3)nc2-c2ccc(C)cc2)c1C(=O)OC,inactive
6,Clc1ccc(-c2nn(-c3ccccc3)cc2Cn2cc(-c3ccccc3)nn2)cc1,inactive
7,COc1ccc(-c2cn(Cc3cn(-c4ccccc4)nc3-c3ccccc3)nn2)cc1,inactive

# Test system: Salmonella paratyphi
# Assay: Antimicrobial activity against Salmonella paratyphi incubated for 12 to 16 hrs by tube dilution method
# Type: functional
# Conditions: Salmonella enterica subsp. enterica serovar Paratyphi A
# Method in brief: as §4
row,Compound,MIC
1,Clc1ccc(-c2cn(Cc3cn(-c4ccccc4)nc3-c3ccccc3)nn2)cc1,inactive
2,Fc1ccc(-c2cn(Cc3cn(-c4ccccc4)nc3-c3ccccc3)nn2)cc1,inactive
3,COc1ccc(-c2nn(-c3ccccc3)cc2CN=[N+]=[N-])cc1,inactive
4,Clc1ccc(-n2cc(Cn3cc(-c4ccccc4)nn3)c(-c3ccccc3)n2)cc1,inactive
5,COC(=O)c1nnn(Cc2cn(-c3ccccc3)nc2-c2ccc(C)cc2)c1C(=O)OC,inactive
6,Clc1ccc(-c2nn(-c3ccccc3)cc2Cn2cc(-c3ccccc3)nn2)cc1,inactive
7,COc1ccc(-c2cn(Cc3cn(-c4ccccc4)nc3-c3ccccc3)nn2)cc1,inactive

# Test system: Salmonella typhi
# Assay: Antimicrobial activity against Salmonella typhi at 1 mg/ml incubated for 20 to 30 mins followed by incubation for 24 hrs at 37 degC by agar plate method
# Type: functional
# Conditions: Salmonella enterica subsp. enterica serovar Typhi
# Method in brief: as §5
row,Compound,diameter of the inhibition zone (DIZ)
1,Clc1ccc(-c2cn(Cc3cn(-c4ccccc4)nc3-c3ccccc3)nn2)cc1,inactive
2,Fc1ccc(-c2cn(Cc3cn(-c4ccccc4)nc3-c3ccccc3)nn2)cc1,inactive
3,COc1ccc(-c2nn(-c3ccccc3)cc2CN=[N+]=[N-])cc1,inactive
4,Clc1ccc(-n2cc(Cn3cc(-c4ccccc4)nn3)c(-c3ccccc3)n2)cc1,inactive
5,COC(=O)c1nnn(Cc2cn(-c3ccccc3)nc2-c2ccc(C)cc2)c1C(=O)OC,inactive
6,Clc1ccc(-c2nn(-c3ccccc3)cc2Cn2cc(-c3ccccc3)nn2)cc1,inactive
7,COc1ccc(-c2cn(Cc3cn(-c4ccccc4)nc3-c3ccccc3)nn2)cc1,inactive
